The record followed here is ChEMBL document CHEMBL3286139, “Synthesis of α, β-unsaturated carbonyl based compounds as acetylcholinesterase and butyrylcholinesterase inhibitors: characterization, molecular modeling, QSAR studies and effect against amyloid β-induced cytotoxicity” (Eur J Med Chem, 2014).

Calls of active or inactive are those of the source. No cut-off for these calls is given here.

The test system of data set [1] is Radical scavenging activity. Kind of data set: Antioxidant activity assessed as DPPH free radical scavenging activity. The data set is classed as functional. For orientation: DPPH is a stable violet radical that fades when it is reduced.
Data set [2] can be described thus: Cytotoxicity against rat PC12 cells at 0.01 to 100 uM after 24 hrs by MTT assay. Format: cell-based. The following applies: pc-12, 24 h. In outline: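 PC12 cells kept in RPMI-1640 with 10% heat-inactivated FBS and 1% penicillin-streptomycin at 37°C, 5% CO2. Seeded 1×10^4 cells/well, exposed to compound (0.01-100 μM) for 24 h. MTT (2.0 mg/ml) added for 4 h at 37°C, formazan dissolved in DMSO, read at 570/630 nm. Viability given as percent of control cultures.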
(In general: Tetrazolium dyes change colour on reduction, which living cells bring about.)

In another data set the test system is PC-12. Kind of data set: Neuroprotective activity against amyloid beta (1 to 42)-induced cytotoxicity in rat PC12 cells at 0.01 to 100 uM pretreated for 24 hrs followed by addition of 25 uM amyloid beta (1 to 42) by MTT assay. The data set is classed as functional, cell-based. The essentials: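 PC12 cells (RPMI-1640, 10% heat-inactivated FBS, 37°C, 5% CO2) pre-incubated with compound (0.01-100 μM) in serum-free medium for 24 h, then given 25 µM Aβ1-42. Untreated control lacked Aβ. Selegiline served as positive control. MTT 2.0 mg/ml for 4 h at 37°C, DMSO solubilization, 570/630 nm read. Mean percent viable cells versus untreated, mean ± SE, n=5.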

A short description of data set [3]: Neuroprotective activity against amyloid beta (1 to 42)-induced cytotoxicity in rat PC12 cells at 100 uM pretreated for 24 hrs followed by addition of 25 uM amyloid beta (1 to 42) by MTT assay. Format: functional, PC-12. In outline:
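PC12 cells in RPMI-1640/10% heat-inactivated FBS, 37°C, 5% CO2, seeded 1×10^4 cells/well. Compound pre-incubation 24 h in serum-free medium, then 25 µM Aβ1-42 added; selegiline as positive control. MTT 2.0 mg/ml, 4 h at 37°C, formazan dissolved in DMSO, read 570/630 nm. Viability as % of untreated cells, mean ± SE, n=5.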

The IC50 is the concentration needed to halve the response being measured. `O=C1/C(=C/c2ccc(N3CCCC3)cc2)CC/C1=C\c1ccc(N2CCCC2)cc1`: the IC50 in data set [1] is greater than 50 µM. In addition, in data set [2], the Activity entry is “Non-toxic”. Moreover, the result with PC-12 was inactive.
On the same counts, the results for `CN(C)c1ccc(/C=C2/COC/C(=C\c3ccc(N(C)C)cc3[N+](=O)[O-])C2=O)c([N+](=O)[O-])c1` are 29.2 µM, “Non-toxic” and “Active”.
Taken in the same sequence, the figures for `CN(C)c1ccc(/C=C/C(=O)/C=C/c2ccc(N(C)C)cc2[N+](=O)[O-])c([N+](=O)[O-])c1` were greater than 50 µM, “Non-toxic” and “Active”.
As to `C#CCN(C)[C@H](C)Cc1ccccc1`, in the data set with PC-12, the result was Active.
For `CN1C/C(=C/c2ccc(N3CCCC3)cc2)C(=O)/C(=C/c2ccc(N3CCCC3)cc2)C1`, the IC50 in data set [1] worked out at 43.3 µM. Moreover, the Activity entry in data set [2] was “Non-toxic”. For the same compound, the result with PC-12 was inactive.
As to `O=C1/C(=C/c2ccc(N3CCCC3)cc2)Cc2ccccc21`, in data set [1], the 50% inhibitory concentration (IC50) was greater than 50 µM. The Activity result in data set [2] is “Non-toxic”. Also, the result in the data set on PC-12 was inactive.
Turning to `O=C(/C=C/c1ccc(N2CCCC2)cc1)C1CCc2ccccc2C1=O` (configuration not stated), in data set [1], the half-maximal inhibitory concentration (IC50) came out at 27.9 µM. For the same compound, in data set [2], the Activity entry is “Non-toxic”. Further, the result with PC-12 was inactive.
For `O=C1/C(=C\c2ccc(N3CCCC3)cc2)COC/C1=C\c1ccc(N2CCCC2)cc1`, the 50% inhibitory concentration (IC50) in data set [1] was greater than 50 µM. The Activity entry in data set [2] was “Non-toxic”. For the same compound, the outcome in the data set on PC-12 was inactive.
`CCOC(OCC)c1ccc(/C=C2\CNC/C(=C\c3ccc(C(OCC)OCC)cc3)C2=O)cc1`: in data set [1], the IC50 came to 19.3 µM. Further, the results for the Activity entry in data set [3] and in data set [2] were “<=87%” and “Non-toxic”, respectively. In addition, in the data set on PC-12, the outcome was Active.
Taken in the same sequence, the figures for `CCOC(OCC)c1ccc(/C=C2\CN(C)C/C(=C\c3ccc(C(OCC)OCC)cc3)C2=O)cc1` were 20.4 µM, “<=87%”, “Non-toxic” and “Active”.
Regarding `O=C1O[C@H]([C@@H](O)CO)C(O)=C1O` [ASCORBIC ACID], the IC50 in data set [1] stood at 19.4 µM.
Consider `O=C1/C(=C\c2ccc(N3CCCC3)cc2)CCC/C1=C\c1ccc(N2CCCC2)cc1`, for which the IC50 in data set [1] was determined as 31.3 µM. In addition, the Activity entry in data set [2] was “Non-toxic”. Moreover, in the data set with PC-12, the outcome was inactive.
In the case of `CCOC(OCC)c1ccc(/C=C2\CC/C(=C\c3ccc(C(OCC)OCC)cc3)C2=O)cc1`, the Activity result in data set [2] is on record as “Non-toxic”. For the same compound, the outcome in the data set on PC-12 was inactive.
On to `CN(C)c1ccc(/C=C2\Cc3ccccc3C2=O)c([N+](=O)[O-])c1`, for which, in data set [1], the IC50 is greater than 50 µM. The Activity result in data set [2] is “Non-toxic”. The result in the data set with PC-12 was Active.
On the same counts, the results for `CCOC(OCC)c1ccc(/C=C/C(=O)/C=C/c2ccc(C(OCC)OCC)cc2)cc1` are greater than 50 µM, “Non-toxic” and “inactive”.
In the case of `CCOC(OCC)c1ccc(/C=C2\CCc3ccccc3C2=O)cc1`, the IC50 in data set [1] amounted to 39.5 µM. The Activity entry in data set [2] is given as “Non-toxic”. Besides, the outcome in the data set with PC-12 was inactive.
Taken in the same sequence, the figures for `O=C1/C(=C\c2ccc(N3CCCC3)cc2)CNC/C1=C\c1ccc(N2CCCC2)cc1` were 26.9 µM, “Non-toxic” and “inactive”.
Consider `CCOC(OCC)c1ccc(/C=C2\Cc3ccccc3C2=O)cc1`, for which, in data set [1], the IC50 turned out to be 37.2 µM. Besides, in data set [2], the Activity entry was “Non-toxic”. Moreover, in the data set with PC-12, the result was inactive.
On the same counts, the results for `O=C1/C(=C/c2ccc(N3CCCC3)cc2)CCc2ccccc21` are 29.2 µM, “Non-toxic” and “inactive”.
In the case of `CCOC(OCC)c1ccc(/C=C/C(=O)C2CCc3ccccc3C2=O)cc1` (configuration not stated), the IC50 in data set [1] was greater than 50 µM. The Activity entry in data set [2] is given as “Non-toxic”. In addition, the result in the data set with PC-12 was inactive.
`CN(C)c1ccc(/C=C2\CCc3ccccc3C2=O)c([N+](=O)[O-])c1`: in data set [1], the IC50 came out at 23 µM. The figures for the Activity entry in data set [3] and in data set [2] were “<=87%” and “Non-toxic”, respectively. In the data set with PC-12, the outcome was Active.
As to `CN(C)c1ccc(/C=C2/CCC/C(=C\c3ccc(N(C)C)cc3[N+](=O)[O-])C2=O)c([N+](=O)[O-])c1`, the IC50 in data set [1] turned out to be 32.5 µM. In addition, in data set [2], the Activity entry is reported as “Non-toxic”. Further, the outcome in the data set with PC-12 was Active.
Regarding `CCOC(OCC)c1ccc(/C=C2\CCC/C(=C\c3ccc(C(OCC)OCC)cc3)C2=O)cc1`, the half-maximal inhibitory concentration (IC50) in data set [1] was found to be 20.1 µM. Besides, the Activity result in data set [3] is recorded as “<=87%”; in data set [2] it was “Non-toxic”. For the same compound, the outcome in the data set on PC-12 was Active.
Take `CCOC(OCC)c1ccc(/C=C2\COC/C(=C\c3ccc(C(OCC)OCC)cc3)C2=O)cc1`: in data set [1], the IC50 was 29.3 µM. In data set [2], the Activity entry is given as “Non-toxic”. Also, the result in the data set with PC-12 was inactive.
With `CN1C/C(=C/c2ccc(N(C)C)cc2[N+](=O)[O-])C(=O)/C(=C/c2ccc(N(C)C)cc2[N+](=O)[O-])C1`, in data set [1], the IC50 was determined as 18.4 µM. For the same compound, the Activity entry in data set [3] was “<=87%”; in data set [2], “Non-toxic”. Moreover, in the data set on PC-12, the result was Active.
In the case of `O=C1/C(=C\c2ccc(N3CCCC3)cc2)CN(Cc2ccccc2)C/C1=C\c1ccc(N2CCCC2)cc1`, the IC50 in data set [1] is greater than 50 µM. For the same compound, the Activity result in data set [2] is “Non-toxic”. In addition, in the data set with PC-12, the outcome was inactive.
`O=C(/C=C/c1ccc(N2CCCC2)cc1)/C=C/c1ccc(N2CCCC2)cc1`: the IC50 in data set [1] is greater than 50 µM. Further, in data set [2], the Activity entry is “Non-toxic”. Further, the outcome in the data set on PC-12 was inactive.
Turning to `CN(C)c1ccc(/C=C2/CNC/C(=C\c3ccc(N(C)C)cc3[N+](=O)[O-])C2=O)c([N+](=O)[O-])c1`, the IC50 in data set [1] is 25.7 µM. Besides, the results for the Activity entry in data set [3] and in data set [2] were “<=87%” and “Non-toxic”, respectively. Moreover, in the data set on PC-12, the result was Active.
Regarding `CN(C)c1ccc(/C=C/C(=O)C2CCc3ccccc3C2=O)c([N+](=O)[O-])c1` (configuration not stated), the IC50 in data set [1] stood at 49.1 µM. In data set [2], the Activity entry is “Non-toxic”. The outcome in the data set on PC-12 was Active.
Taken in the same sequence, the figures for `CN(C)c1ccc(/C=C2\CC/C(=C\c3ccc(N(C)C)cc3[N+](=O)[O-])C2=O)c([N+](=O)[O-])c1` were 47.8 µM, “Non-toxic” and “Active”.
For the compound `CCOC(OCC)c1ccc(/C=C2\CN(Cc3ccccc3)C/C(=C\c3ccc(C(OCC)OCC)cc3)C2=O)cc1`, the IC50 in data set [1] is 28.2 µM. Also, in data set [2], the Activity entry was “Non-toxic”. Besides, in the data set on PC-12, the outcome was inactive.
On to `CN(C)c1ccc(/C=C2/CN(Cc3ccccc3)C/C(=C\c3ccc(N(C)C)cc3[N+](=O)[O-])C2=O)c([N+](=O)[O-])c1`, for which the IC50 in data set [1] is greater than 50 µM. Besides, the Activity entry in data set [2] is recorded as “Non-toxic”. Further, in the data set on PC-12, the outcome was Active.
